UPR XBP1 act – adaptive UPR (XBP1) activation; activation, % at 20 µM; AID 463104; CHO-XBP1 luciferase reporter, IRE1-XBP1 UPR activation, luminescence; percent of tunicamycin response, DMSO as zero; hit rate 0.33% among 330,000;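 active means versus positive control, 20 µM dose yields 30% or more activation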;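 further: 100% = tunicamycin at 10 µg/mL and 0% = DMSO only wells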
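Material: CHO-XBP1 cells stably carrying IRE1-XBP1-driven luciferase reporter | Medium: F12 with 10% serum | Compound dosing: 20 µM single concentration, DMSO 1% | Incubation: Overnight seeding at 37 °C, 6 h compound treatment at 37 °C | Detection: Steady-Glo luminescence read | Read-out basis: % activation of reporter signal versus tunicamycin and DMSO controls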
TIM10 inh – growth inhibitors of TIM10 yeast strain | S. cerevisiae TIM10 strain growth, BacTiter-Glo luminescence, 24 h | inhibition, % at 10 µM | hit rate 1.4% among 330,000;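 active means inhibition of 40% or more at the single tested concentration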;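 further: wild-type TIM10 isogenic control strain grown at permissive 25 °C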
tim10-1 inh – tim10-1 yeast growth inhibition. inhibition, % at 20 µM. S. cerevisiae tim10-1 ts strain growth, BacTiter-Glo, 24 h. hit rate 2.2% among 330,000. AID 463190;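 active means inhibition of at least 40%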;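 further: mutant grown at 25 °C; 0% = DMSO wells with yeast and 100% = wells holding no yeast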
tim23-1 inh – inhibits growth of tim23-1 mutant yeast; S. cerevisiae tim23-1 growth, BacTiter-Glo luminescence, 24 h; inhibition, % at 20 µM; AID 463212; hit rate 1.3% among 330,000;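 active means growth inhibition of the mutant yeast at or above 50%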;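 further: temperature-sensitive mutant grown at 25 °C; plate controls were DMSO-treated mutant yeast for no effect and medium wells lacking yeast for full effect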
UPR CHOP act – activators of apoptotic arm of unfolded protein response (CHOP). activation, % at 10 µM. hit rate 0.34% among 330,000. CHO-CHOP luciferase reporter, UPR activation, luminescence; percent of tunicamycin response over DMSO baseline;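 active means at 10 µM dose, activation of 40% or more, normalized to positive control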;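 further: 100% = tunicamycin at 10 µg/mL and 0% = DMSO alone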
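Test system: CHO-CHOP cells, stable luciferase reporter of PERK-eIF2a-CHOP signalling | Quantity: 500 CHO-CHOP cells per well | Buffer or medium: F12 plus 10% serum | Compound dosing: 10 µM single point, 0.5% DMSO | Schedule: 6 h compound treatment, 37 °C | Signal: Luciferase luminescence | Control set: Tunicamycin high control, DMSO low control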
CHOP UPR conf – apoptotic UPR (CHOP) activation, confirmed; hit rate 64% among 1,000; shares compounds with UPR CHOP act; activation, % at 10 µM; AID 463112; CHO-CHOP cells, CHOP-luciferase reporter luminescence; percent of tunicamycin response, DMSO as zero; in the data active means activation above about 33%;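 further: 0% = DMSO wells and 100% = tunicamycin 10 µg/mL wells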
UPR XBP1 confirm – adaptive UPR (XBP1) activation, confirmed. shares compounds with UPR XBP1 act. CHO-XBP1 IRE1-XBP1 luciferase reporter, luminescence. activation, % at 20 µM. hit rate 63% among 1,000. AID 485299;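 active means reporter signal at least 30% of the positive control's activation in two or more of four replicate wells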;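 further: plate controls were DMSO negative control for no effect and tunicamycin 10 µg/mL positive control for full effect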
tim10-1 conf – tim10-1 yeast growth inhibition, confirmed; shares compounds with tim10-1 inh; S. cerevisiae tim10-1 ts strain growth, BacTiter-Glo, 24 h; inhibition, % at 20 µM; hit rate 56% among 7,400; AID 463213;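 active means inhibition of yeast growth at or above a set limit in either of two repeat tests at 20 µM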;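 further: tim10-1 mutant grown at permissive 25 °C to find synthetic lethal compounds; 0% = DMSO yeast wells and 100% = medium wells without yeast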
TIM10 conf – TIM10 yeast growth inhibition, confirmed. S. cerevisiae tim10 strain growth, BacTiter-Glo luminescence, 24 h. shares compounds with TIM10 inh. hit rate 63% among 4,600. inhibition, % at 10 µM;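 active means inhibition of yeast growth at or above a set limit in either of two replicates at 10 µM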;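 further: this counterscreen used the strain with wild-type TIM10; 0% = yeast with DMSO and 100% = medium wells lacking yeast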
tim23-1 confirm – confirmation of tim23-1 mutant yeast growth inhibitors; shares compounds with tim23-1 inh; S. cerevisiae tim23-1 growth, BacTiter-Glo luminescence, 24 h; inhibition, % at 20 µM; hit rate 83% among 4,400; AID 463218;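 active means inhibition above about 39% in either of two replicate wells at 20 µM, limit read from the data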;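 further: temperature-sensitive tim23-1 mutant grown at 25 °C; 0% = DMSO wells with yeast and 100% = medium wells without yeast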
The depositor's hits bear a star. This is a sample that favours compounds with a hit; in the whole collection about 3.9% have one here.

For CCOC(=O)c1c(C)oc2c1c(C(c1ccccc1)N1CCOCC1)c(O)c1ccccc12 (configuration not stated) the results were UPR XBP1 act 11, TIM10 inh 39, tim10-1 inh 39, tim23-1 inh 66*, UPR CHOP act 62*, CHOP UPR conf 73* and tim23-1 confirm 43*.
For CC(=O)Nc1ccc(NC(=O)c2sc3nc4n(c(=O)c3c2C)CCCCC4)cc1 the results were UPR XBP1 act -5, TIM10 inh 10, tim10-1 inh 14, tim23-1 inh 15 and UPR CHOP act -3.
Screening O=C(O)CCCn1cc(NC(=O)c2sc3ccccc3c2Cl)cn1 returned UPR XBP1 act 2, TIM10 inh -3, tim10-1 inh 30, tim23-1 inh 9 and UPR CHOP act 1.
Screening CC(=O)/C(=C/c1ccccc1)C(=O)Nc1ccccc1C returned UPR XBP1 act -3, TIM10 inh 72*, tim10-1 inh 61*, tim23-1 inh 68*, UPR CHOP act 46*, CHOP UPR conf 64*, tim10-1 conf 52*, TIM10 conf 63* and tim23-1 confirm 54*.
For O=c1[nH]c2ccccc2nc1-c1ccccc1 the results were UPR XBP1 act 4, TIM10 inh 8, tim10-1 inh -15, tim23-1 inh 16 and UPR CHOP act 1.
`C[C@H]1C(=O)N(C)CCN1C(=O)c1cccc(OC2CCN(CC(C)(C)C)CC2)c1` gave UPR XBP1 act 1, TIM10 inh 3, tim10-1 inh 10, tim23-1 inh 10 and UPR CHOP act -2.
`S=c1[nH]nc(COc2ccccc2)n1/N=C/c1ccc(Br)cc1` gave UPR XBP1 act -7, TIM10 inh 9, tim10-1 inh 33, tim23-1 inh 17 and UPR CHOP act 0.
Screening CCc1ccccc1S(=O)(=O)c1c(C)cc(C)nc1Cl returned UPR XBP1 act 2, TIM10 inh -17, tim10-1 inh 11, tim23-1 inh 19 and UPR CHOP act 1.
COc1ccc(C(=O)/C=C2/C(=O)Nc3ccccc32)c(OC)c1 was read as UPR XBP1 act 5, TIM10 inh 68*, tim10-1 inh 50*, tim23-1 inh 70*, UPR CHOP act 109*, CHOP UPR conf 114*, tim10-1 conf 59*, TIM10 conf 67* and tim23-1 confirm -23.
`Cc1ccc(-c2nn(-c3ccccc3)cc2NC(=O)CCl)cc1` gave UPR XBP1 act -5, TIM10 inh 29, tim10-1 inh 36, tim23-1 inh 65*, UPR CHOP act 82*, CHOP UPR conf 0 and tim23-1 confirm 44*.
`O=C(/C=C/Sc1ccc(C(F)(F)F)cn1)c1ccccc1` gave UPR XBP1 act -1, TIM10 inh 22, tim10-1 inh 41*, tim23-1 inh 61*, UPR CHOP act 84*, CHOP UPR conf 47*, tim10-1 conf 51* and tim23-1 confirm 47*.
Cc1noc(C)c1NC(=O)Nc1ccc2c(c1)C(=O)N([C@H](C)CO)C[C@H](C)[C@@H](CN(C)C(=O)Nc1c(C)noc1C)O2 was read as UPR XBP1 act -3, TIM10 inh -1, tim10-1 inh 10, tim23-1 inh 1 and UPR CHOP act -1.
`Cc1ccc(C(C[N+](=O)[O-])n2nc(C)cc2C)cc1` (configuration not stated) gave UPR XBP1 act 55*, TIM10 inh 23, tim10-1 inh 53*, tim23-1 inh 80*, UPR CHOP act 57*, CHOP UPR conf 83*, UPR XBP1 confirm 20, tim10-1 conf 36* and tim23-1 confirm 73*.
Screening COc1cccc(C(=O)C(C#N)=C(SC)SC)c1 returned UPR XBP1 act -4, TIM10 inh 38, tim10-1 inh 14, tim23-1 inh 60*, UPR CHOP act 119*, CHOP UPR conf 3 and tim23-1 confirm 77*.
Screening O=S(=O)(/N=C(/Nc1cccc2ccccc12)c1ccccc1)c1ccccc1 returned UPR XBP1 act 0, TIM10 inh 36, tim10-1 inh 10, tim23-1 inh 33 and UPR CHOP act 0.
Screening COc1ccc(/C=C/C(=O)c2ccc([N+](=O)[O-])o2)cc1 returned UPR XBP1 act -6, TIM10 inh 70*, tim10-1 inh 45*, tim23-1 inh 79*, UPR CHOP act 89*, CHOP UPR conf 99*, tim10-1 conf 16, TIM10 conf 79* and tim23-1 confirm -4.
`O=C(Cc1c(F)c(F)c(F)c(F)c1F)Nc1nc(-c2ccccc2)cs1` gave UPR XBP1 act 0, TIM10 inh -93, tim10-1 inh -65, tim23-1 inh -18 and UPR CHOP act -1.
CN(/N=C\c1ccc(O)c(O)c1)c1nc(-c2ccccc2)cc(-c2ccccc2)n1 was read as UPR XBP1 act 66*, TIM10 inh 9, tim10-1 inh 33, tim23-1 inh 55*, UPR CHOP act 112*, CHOP UPR conf 93*, UPR XBP1 confirm 98* and tim23-1 confirm 41*.
Screening O=C(Nc1nc2c(Cl)c(Cl)ccc2s1)C1CC1 returned UPR XBP1 act 7, TIM10 inh 19, tim10-1 inh 11, tim23-1 inh 1 and UPR CHOP act 2.
For Cc1ccc(C(=O)N2CCN(c3ccc(C(F)(F)F)cn3)CC2)cc1 the results were UPR XBP1 act -2, TIM10 inh 22, tim10-1 inh 20, tim23-1 inh 14 and UPR CHOP act 0.
Screening CCOC(=O)c1c(C)oc2c1c(C(c1cccnc1)N1CCCCC1)c(O)c1ccccc12 (configuration not stated) returned UPR XBP1 act 11, TIM10 inh 18, tim10-1 inh 26, tim23-1 inh 50*, UPR CHOP act 114*, CHOP UPR conf 182* and tim23-1 confirm 45*.
For Cc1cccc(CSc2cccc3cccnc23)c1 the results were UPR XBP1 act 5, TIM10 inh 37, tim10-1 inh 46*, tim23-1 inh 51*, UPR CHOP act 407*, CHOP UPR conf 254*, tim10-1 conf 40* and tim23-1 confirm 50*.
Screening COc1ccc(CNC(=O)c2ccc(Br)o2)cc1 returned UPR XBP1 act 0, TIM10 inh -1, tim10-1 inh 5, tim23-1 inh 9 and UPR CHOP act -2.

Screening data as filed in PubChem BioAssay.
